Assay results as given in ChEMBL document CHEMBL1138667, “Phenylguanidines as selective nonpeptide melanocortin-5 receptor antagonists” (J Med Chem, 2004).

Key:
Melanocortin receptor 5 [1] = target: T1, Melanocortin receptor 5 (Homo sapiens, UniProt P33032); test: Inhibition of [125I]NDP-MSH binding to human Melanocortin 5 receptor expressed in HEK293 cells; format: cell-based
Summary of the method: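 Competitive binding on membranes from HEK293 cells stably expressing human MC5 receptor, with [125I]NDP-MSH as the radioligand. Inhibition of radioligand binding was measured and Ki derived from more than 3 determinations.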

Melanocortin receptor 4 [2] = target: T2, Melanocortin receptor 4 (Homo sapiens, UniProt P32245); test: Intrinsic activity as percentage of maximal melanocortin receptor 4 related cAMP production relative to alpha-MSH; format: functional
Melanocortin receptor 3 = Melanocortin receptor 3 (Homo sapiens, UniProt P41968); test: Binding affinity for human melanocortin 3 receptor
Summary of the method: (§1)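 Human MC1, MC3 or MC4 receptor expressed in HEK293 cells. Membranes bearing each receptor were used in a competitive binding assay measuring inhibition of [125I]NDP-MSH binding, with inhibition curves generated.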

Melanocortin receptor 5 [3] = target: T1, Melanocortin receptor 5; test: Inhibition of human Melanocortin 5 receptor
[4] = target: T3, Melanocyte-stimulating hormone receptor (Homo sapiens, UniProt Q01726); test: Percentage inhibition of human melanocortin 1 receptor at 10 uM
Target sequence in this assay (Q01726 whole entry, looked up): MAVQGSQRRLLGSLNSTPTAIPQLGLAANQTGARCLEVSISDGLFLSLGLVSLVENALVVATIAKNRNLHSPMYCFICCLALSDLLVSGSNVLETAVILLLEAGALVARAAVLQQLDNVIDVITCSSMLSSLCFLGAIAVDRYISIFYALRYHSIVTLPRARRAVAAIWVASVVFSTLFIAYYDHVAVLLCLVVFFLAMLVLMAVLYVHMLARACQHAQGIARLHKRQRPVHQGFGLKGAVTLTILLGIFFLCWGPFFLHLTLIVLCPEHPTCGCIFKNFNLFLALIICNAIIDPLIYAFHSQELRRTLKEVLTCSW

Melanocortin receptor 4 [5] = target: T2, Melanocortin receptor 4; test: Binding affinity for human melanocortin 4 receptor; summary of the method: as §1
[6] = target: T3, Melanocyte-stimulating hormone receptor; test: Binding affinity for human melanocortin 1 receptor; summary of the method: as §1
Target sequence in this assay (Q01726 whole entry): as the sequence (Q01726 whole entry, looked up) above

T2 sequence (P32245 whole entry): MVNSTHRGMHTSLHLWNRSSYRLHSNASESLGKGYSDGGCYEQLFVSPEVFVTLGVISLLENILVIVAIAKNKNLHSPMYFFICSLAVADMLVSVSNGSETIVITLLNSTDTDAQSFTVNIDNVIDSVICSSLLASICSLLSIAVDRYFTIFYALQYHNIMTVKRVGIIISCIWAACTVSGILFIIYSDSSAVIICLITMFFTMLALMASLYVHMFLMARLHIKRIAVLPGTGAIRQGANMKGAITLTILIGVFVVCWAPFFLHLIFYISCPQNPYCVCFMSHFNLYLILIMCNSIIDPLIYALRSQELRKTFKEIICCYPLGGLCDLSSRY
Sequence of Melanocortin receptor 3 (P41968 whole entry): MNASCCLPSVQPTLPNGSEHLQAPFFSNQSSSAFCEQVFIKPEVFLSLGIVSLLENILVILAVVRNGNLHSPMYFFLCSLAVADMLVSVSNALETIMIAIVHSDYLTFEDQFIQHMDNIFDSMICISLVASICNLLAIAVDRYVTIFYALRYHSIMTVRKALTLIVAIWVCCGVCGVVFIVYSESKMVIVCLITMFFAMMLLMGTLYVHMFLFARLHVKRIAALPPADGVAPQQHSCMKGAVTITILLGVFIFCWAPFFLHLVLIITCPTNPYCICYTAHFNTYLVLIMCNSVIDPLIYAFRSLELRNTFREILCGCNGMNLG
T1 sequence (P33032 whole entry): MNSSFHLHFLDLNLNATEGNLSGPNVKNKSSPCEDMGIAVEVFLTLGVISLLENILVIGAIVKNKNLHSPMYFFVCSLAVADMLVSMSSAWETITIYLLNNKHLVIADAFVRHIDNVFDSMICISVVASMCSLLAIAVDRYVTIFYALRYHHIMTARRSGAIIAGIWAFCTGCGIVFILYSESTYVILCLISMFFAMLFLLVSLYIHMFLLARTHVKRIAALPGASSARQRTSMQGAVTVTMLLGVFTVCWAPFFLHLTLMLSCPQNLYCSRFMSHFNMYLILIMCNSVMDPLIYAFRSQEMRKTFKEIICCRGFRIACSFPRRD

Ki (Melanocortin receptor 5 [1]) [nM]	Ki (Melanocortin receptor 3) [nM]	IC50 (Melanocortin receptor 5 [3]) [nM]	Ki (Melanocortin receptor 4 [5]) [nM]	Structure (SMILES)	other results
560	–	–	–	O=C1CN(C(=NC2CCCCC2)Nc2ccc(C(=O)NCCc3ccc(Cl)cc3Cl)cc2)CCN1	–
1050	–	–	–	CC1C(=O)NCCN1C(=NC1CCCCC1)Nc1ccc(C(=O)NCCc2ccc(Cl)cc2Cl)cc1 (stereo not given)	–
36	2300	630	1400	CNC1CCN(/C(=N/c2ccc(C(=O)NCCc3ccc(Cl)cc3Cl)cc2)NC2CCCCC2)C1 (stereo not given)	IA (Melanocortin receptor 4 [2]): 36%; inhibition [4]: 27%
–	–	–	–	C[C@@H]1CN(/C(=N/c2ccc(C(=O)NCCc3ccc(Cl)cc3Cl)cc2)NC2CCCCC2)CCN1	IA (Melanocortin receptor 4 [2]): 37%; inhibition [4]: 25%
–	–	–	–	O=C(NCCc1ccc(Cl)cc1Cl)c1ccc(N/C(=N/C2CCCCC2)N2CCNCC2)cc1	IA (Melanocortin receptor 4 [2]): 28%
230	–	–	–	NC1CCN(C(=NC2CCCCC2)Nc2ccc(C(=O)NCCc3ccc(Cl)cc3Cl)cc2)CC1	–
–	–	–	–	CC1CN(/C(=N/c2ccc(C(=O)NCCc3ccc(Cl)cc3Cl)cc2)NC2CCCCC2)CC(C)N1 (stereo not given)	IA (Melanocortin receptor 4 [2]): 76%; inhibition [4]: 23%
2.1	3500	70	840	C[C@@H]1CN(C(=NC2CCCCC2)Nc2ccc(C(=O)NCCc3ccc(Cl)cc3Cl)cc2)CCN1	–
290	–	–	–	O=C(NCCc1ccc(Cl)cc1Cl)c1ccc(NC(=NC2CCCCC2)N2CCN(c3ccccc3)CC2)cc1	–
1760	–	–	–	Cc1ccc(C)c(N2CCN(C(=NC3CCCCC3)Nc3ccc(C(=O)NCCc4ccc(Cl)cc4Cl)cc3)CC2)c1	–
77	–	–	–	O=C(NCCc1ccc(Cl)cc1Cl)c1ccc(NC(=NC2CCCCC2)N2CCC(N3CCCC3)CC2)cc1	–
21	2800	380	580	C[C@H]1CN(/C(=N/c2ccc(C(=O)NCCc3ccc(Cl)cc3Cl)cc2)NC2CCCCC2)CCN1	IA (Melanocortin receptor 4 [2]): 65%; inhibition [4]: 29%
305	–	–	–	O=C(NCCc1ccc(Cl)cc1Cl)c1ccc(NC(=NC2CCCCC2)N2CCN(c3ncccn3)CC2)cc1	–
91	–	–	–	CN(/C(=N/c1ccc(C(=O)NCCc2ccc(Cl)cc2Cl)cc1)NC1CCCCC1)C1CCCCC1	–
360	–	–	–	CCCN(CCC)/C(=N/c1ccc(C(=O)NCCc2ccc(Cl)cc2Cl)cc1)NC1CCCCC1	–
5.9	2800	380	840	C[C@@H]1CN[C@@H](C)CN1/C(=N/c1ccc(C(=O)NCCc2ccc(Cl)cc2Cl)cc1)NC1CCCCC1	Ki [6]: 360 nM
44	–	–	–	O=C(NCCc1ccc(Cl)cc1Cl)c1ccc(NC(=NC2CCCCC2)N2CCN(Cc3ccccc3)CC2)cc1	–
70	–	–	–	O=C(NCCc1ccc(Cl)cc1Cl)c1ccc(NC(=NC2CCCCC2)NCc2cc(F)cc(F)c2)cc1	–
18	2200	460	650	O=C(NCCc1ccc(Cl)cc1Cl)c1ccc(NC(=NC2CCCCC2)N2CCNCC2)cc1	Ki [6]: 400 nM
11	3900	89	590	CC1CN(C(=NC2CCCCC2)Nc2ccc(C(=O)NCCc3ccc(Cl)cc3Cl)cc2)CC(C)N1 (stereo not given)	–
350	–	–	–	CC1CN(C(=NC2CCCCC2)Nc2ccc(C(=O)NCCc3ccc(Cl)cc3Cl)cc2)CC(C)O1 (stereo not given)	–
26	2500	530	1500	O=C(NCCc1ccc(Cl)cc1Cl)c1ccc(N/C(=N\C2CCNC2)NC2CCCCC2)cc1 (stereo not given)	Ki [6]: 1900 nM
50	–	–	–	CN1CCN(/C(=N/c2ccc(C(=O)NCCc3ccc(Cl)cc3Cl)cc2)NC2CCCCC2)CC1	–
5.3	2400	530	1300	CC(C)(N)C/N=C(\Nc1ccc(C(=O)NCCc2ccc(Cl)cc2Cl)cc1)NC1CCCCC1	IA (Melanocortin receptor 4 [2]): 45%; inhibition [4]: 27%
144	–	–	–	CC1CC(C)CN(C(=NC2CCCCC2)Nc2ccc(C(=O)NCCc3ccc(Cl)cc3Cl)cc2)C1 (stereo not given)	–
